Assay results from ChEMBL document CHEMBL4177768, “Synthesis and Biological Evaluation of Derivatives of Indoline as Highly Potent Antioxidant and Anti-inflammatory Agents” (J Med Chem, 2018).
Calls of active or inactive are those of the source. The calls are words filed in the database; no cut-off is given here.

Experiments:
[1] = Cytotoxicity against mouse RAW264.7 cells assessed as cell viability at 10^-9 M after 24 hrs by MTT assay relative to control; type: cell-based; settings: read-out: Activity
How it was run: (§1)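 RAW 264.7 cells, seeded at 1×10^4 cells/mL and incubated 24 h, were exposed to compound from 1 pM to 100 nM. Viability was read by MTT (final 0.5 mg/mL, 1 h at 37 °C), with formazan dissolved in DMSO and OD at 570 nm. Results are compared with medium-only cells.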

[2] = system: RAW264.7; test: Cytoprotective activity against H2O2-induced oxidative stress in mouse RAW264.7 cells assessed as decrease in caspase-3 activity at 1 pM incubated for 4 hrs prior to H2O2 addition measured after 90 mins by caspase-GloR reagent-based luminescence assay relative to control; type: functional; parameters: scale not given: the % may be the effect or the level left
How it was run: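 RAW 264.7 macrophages were pretreated with compound (1 pM or 1 nM) 4 h before H2O2 100 µM. Medium was replaced with fresh DMEM after 90 min and plates were incubated overnight. Caspase-Glo 3/7 reagent was added and luminescence read after 30 min at room temperature. Mean ± SD, 4-6 replicates.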

[3] = system: Mus musculus; test: Antiinflammatory activity in Balb/C mouse assessed as reduction in LPS-induced IL6 production in plasma at 1 umol/kg, sc administered LPS 15 mins post compound treatment measured after 4 hrs by ELISA; type: functional, organism-based
How it was run: (§2)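 Male Balb/C mice, 7-8 weeks old, given compound sc (0.1, 1 or 10 µmoles/kg) or saline. LPS 10 mg/kg was given ip 15 min later, and mice were killed 4 h after that. Spleens were homogenized in PBS with protease inhibitor and centrifuged at 14,000 g, 4 °C. Cytokines in plasma and tissue supernatants were measured by ELISA, with protein by BCA. Dexamethasone 5.6 µmoles/kg was the reference. n = 8-10 mice per treatment.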

[4] = Cytotoxicity against mouse RAW264.7 cells assessed as cell viability at 10^-11 M after 24 hrs by MTT assay relative to control; type: cell-based; settings: read-out: Activity; how it was run: as §1
[5] = system: Mus musculus; test: Antiinflammatory activity in Balb/C mouse assessed as reduction in LPS-induced TNF-alpha production in spleen at 1 umol/kg, sc administered LPS 15 mins post compound treatment measured after 4 hrs by ELISA; type: functional, organism-based; how it was run: as §2
[6] = system: Mus musculus; test: Acute toxicity in Balb/C mouse assessed as change in activity at 100 umol/kg, sc measured over 72 hrs; type: organism-based; settings: in vivo
How it was run: (§3)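 Male Balb/C mice, 24-28 g, groups of 3; single sc injection of compound at 100 μmoles/kg or saline (1 mL/100 g). Food and water intake, body weight and general activity monitored over 72 h against saline-injected animals.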

[7] = system: Mus musculus; test: Antiinflammatory activity in Balb/C mouse assessed as reduction in LPS-induced TNF-alpha production in plasma at 1 umol/kg, sc administered LPS 15 mins post compound treatment measured after 4 hrs by ELISA; type: functional, organism-based; how it was run: as §2
[8] = Cytotoxicity against mouse RAW264.7 cells assessed as cell viability at 10^-7 M after 24 hrs by MTT assay relative to control; type: cell-based; settings: read-out: Activity; how it was run: as §1
[9] = system: RAW264.7; test: Antiinflammatory activity in mouse RAW264.7 cells assessed as reduction in LPS-induced nitric oxide production at 1 pM to 100 nM incubated for 2 hrs prior to LPS challenge measured after 24 hrs by Griess assay; type: functional, cell-based
How it was run: (§4)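 RAW 264.7 macrophages were plated at 1×10^5 per well, grown overnight and washed with PBS. Compounds in water (final 1 pM-100 nM, medium with 2% FCS) were added 2 h at 37 °C before E. coli 0111:B4 LPS, 2.5 µg/mL. TNF-α was sampled at 8 h; IL-6 and nitrite (Griess) at 24 h. ELISA was used for cytokines. Values are % of the LPS + medium value in each experiment. Budesonide was the reference. 2-3 experiments, 6 wells per concentration.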

[10] = system: RAW264.7; test: Cytoprotective activity against H2O2-induced oxidative stress in mouse RAW264.7 cells assessed as decrease in LDH release at 1 pM incubated for 2 hrs prior to H2O2 addition by colorimetric assay relative to control; type: functional; parameters: scale not given: the % may be the effect or the level left
How it was run: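 RAW 264.7 cells were seeded and pretreated with compound before H2O2 100 µM, in serum-free medium. Collected medium was centrifuged and incubated with reaction mix 30 min at room temperature. LDH was measured as NADH formation by colorimetric read at 490 nm. n = 8-10 replicates per concentration.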

[11] = system: Mus musculus; test: Acute toxicity in Balb/C mouse assessed as change in water intake at 100 umol/kg, sc measured over 72 hrs; type: organism-based; settings: in vivo; how it was run: as §3
[12] = Cytotoxicity against mouse RAW264.7 cells assessed as cell viability at 10^-8 M after 24 hrs by MTT assay relative to control; type: cell-based; settings: read-out: Activity; how it was run: as §1
[13] = system: Mus musculus; test: Antiinflammatory activity in Balb/C mouse assessed as reduction in LPS-induced IL6 production in liver at 0.1 to 10 umol/kg, sc administered LPS 15 mins post compound treatment measured after 4 hrs by ELISA; type: functional, organism-based
[14] = system: Mus musculus; test: Acute toxicity in Balb/C mouse assessed as change in body weight at 100 umol/kg, sc measured over 72 hrs; type: organism-based; settings: in vivo; how it was run: as §3
[15] = system: RAW264.7; test: Antiinflammatory activity in mouse RAW264.7 cells assessed as reduction in LPS-induced IL-6 production at 1 nM incubated for 2 hrs prior to LPS challenge measured after 24 hrs by ELISA; type: functional; how it was run: as §4
[16] = system: Mus musculus; test: Antiinflammatory activity in Balb/C mouse assessed as reduction in LPS-induced IL6 production in spleen at 1 umol/kg, sc administered LPS 15 mins post compound treatment measured after 4 hrs by ELISA; type: functional, organism-based; how it was run: as §2
[17] = system: Mus musculus; test: Antiinflammatory activity in Balb/C mouse assessed as reduction in LPS-induced IL6 production in brain at 0.1 to 10 umol/kg, sc administered LPS 15 mins post compound treatment measured after 4 hrs by ELISA; type: functional, organism-based
[18] = system: RAW264.7; test: Cytoprotective activity against H2O2-induced oxidative stress in mouse RAW264.7 cells assessed as cell viability at 10 nM incubated for 2 hrs prior to H2O2 addition measured after 24 hrs by MTT assay (reference value: 68 to 72.8%); type: functional; settings: read-out: Activity
[19] = Cytotoxicity against mouse RAW264.7 cells assessed as cell viability at 10^-10 M after 24 hrs by MTT assay relative to control; type: cell-based; settings: read-out: Activity; how it was run: as §1
[20] = system: RAW264.7; test: Cytoprotective activity against H2O2-induced oxidative stress in mouse RAW264.7 cells assessed as decrease in LDH release at 1 pM incubated for 2 hrs prior to H2O2 addition by colorimetric assay relative to control; parameters: scale not given: the % may be the effect or the level left
[21] = Cytotoxicity against mouse RAW264.7 cells assessed as cell viability at 10^-12 M after 24 hrs by MTT assay relative to control; type: cell-based; settings: read-out: Activity; how it was run: as §1
[22] = system: RAW264.7; test: Antiinflammatory activity in mouse RAW264.7 cells assessed as reduction in LPS-induced IL-6 production at 100 pM incubated for 2 hrs prior to LPS challenge measured after 24 hrs by ELISA; type: functional; how it was run: as §4
[23] = system: Mus musculus; test: Acute toxicity in Balb/C mouse assessed as change in food intake at 100 umol/kg, sc measured over 72 hrs; type: organism-based; settings: in vivo; how it was run: as §3
[24] = system: RAW264.7; test: Antiinflammatory activity in mouse RAW264.7 cells assessed as reduction in LPS-induced TNF-alpha production at 1 pM to 100 nM incubated for 2 hrs prior to LPS challenge measured after 8 hrs by ELISA; type: functional, cell-based; how it was run: as §4
[25] = system: RAW264.7; test: Antiinflammatory activity in mouse RAW264.7 cells assessed as reduction in LPS-induced TNF-alpha production at 100 pM to 100 nM incubated for 2 hrs prior to LPS challenge measured after 8 hrs by ELISA; type: functional, cell-based; how it was run: as §4
[26] = system: RAW264.7; test: Antiinflammatory activity in mouse RAW264.7 cells assessed as reduction in LPS-induced IL-6 production at 100 pM to 100 nM incubated for 2 hrs prior to LPS challenge measured after 24 hrs by ELISA; type: functional, cell-based; how it was run: as §4
[27] = system: RAW264.7; test: Cytoprotective activity against H2O2-induced oxidative stress in mouse RAW264.7 cells assessed as cell viability at 100 nM incubated for 2 hrs prior to H2O2 addition measured after 24 hrs by MTT assay (reference value: 68 to 72.8%); type: functional; settings: read-out: Activity
[28] = system: RAW264.7; test: Antiinflammatory activity in mouse RAW264.7 cells assessed as reduction in LPS-induced nitric oxide production at 100 pM incubated for 2 hrs prior to LPS challenge measured after 24 hrs by Griess assay; type: functional; how it was run: as §4
[29] = system: RAW264.7; test: Antiinflammatory activity in mouse RAW264.7 cells assessed as reduction in LPS-induced TNF-alpha production at 100 pM incubated for 2 hrs prior to LPS challenge measured after 8 hrs by ELISA; type: functional; how it was run: as §4
[30] = system: RAW264.7; test: Antiinflammatory activity in mouse RAW264.7 cells assessed as reduction in LPS-induced nitric oxide production at 1 nM incubated for 2 hrs prior to LPS challenge measured after 24 hrs by Griess assay; type: functional; how it was run: as §4
[31] = system: RAW264.7; test: Antiinflammatory activity in mouse RAW264.7 cells assessed as reduction in LPS-induced TNF-alpha production at 1 nM incubated for 2 hrs prior to LPS challenge measured after 8 hrs by ELISA; type: functional; how it was run: as §4
[32] = system: RAW264.7; test: Cytoprotective activity against H2O2-induced oxidative stress in mouse RAW264.7 cells assessed as cell viability at 1 pM incubated for 2 hrs prior to H2O2 addition measured after 24 hrs by MTT assay (reference value: 68 to 72.8%); type: functional; settings: read-out: Activity
[33] = system: RAW264.7; test: Antiinflammatory activity in mouse RAW264.7 cells assessed as reduction in LPS-induced IL6 production at 1 pM to 100 nM incubated for 2 hrs prior to LPS challenge measured after 24 hrs by ELISA; type: functional, cell-based; how it was run: as §4

COC(=O)CCN1CCc2ccccc21.Cl
viability at 24 h, 0.001 µM [1]: 92.6% | Activity [2]: 60% | Activity [3]: Active | viability at 24 h, 1e-05 µM [4]: 91.5% | Activity [5]: Active | Activity [6]: Non-Toxic | Activity [7]: Active | viability at 24 h, 0.1 µM [8]: 90.8% | Activity [9]: Active | Activity [10]: 16% | Activity [11]: Non-Toxic | viability at 24 h, 0.01 µM [12]: 91.8% | Activity [13]: Active | Activity [14]: Non-Toxic | Activity [15]: Active | Activity [16]: Active | Activity [17]: Active | viability at 0.01 µM [18]: 85.9% | viability at 24 h, 0.0001 µM [19]: 93.3% | Activity [20]: 16% | viability at 24 h, 1e-06 µM [21]: 95% | Activity [22]: Active | Activity [23]: Non-Toxic | Activity [24]: Active

CCCC1O[C@@H]2C[C@H]3[C@@H]4CCC5=CC(=O)C=C[C@]5(C)[C@H]4[C@@H](O)C[C@]3(C)[C@]2(C(=O)CO)O1 (stereo partly drawn)
Activity [9]: Active | Activity [25]: Active | Activity [26]: Active

Cl.OCCCN1CCc2ccccc21
viability at 24 h, 0.001 µM [1]: 95.1% | viability at 24 h, 1e-05 µM [4]: 89.9% | viability at 24 h, 0.1 µM [8]: 94.4% | Activity [10]: 16% | viability at 24 h, 0.01 µM [12]: 92.3% | Activity [25]: Active | viability at 24 h, 0.0001 µM [19]: 91.6% | Activity [20]: 16% | viability at 24 h, 1e-06 µM [21]: 89.5% | Activity [26]: Active | viability at 0.1 µM [27]: 89.8%

COC(=O)CCC1CNc2ccccc21 (stereo not drawn)
viability at 24 h, 0.001 µM [1]: 97.1% | viability at 24 h, 1e-05 µM [4]: 93.2% | viability at 24 h, 0.1 µM [8]: 92.9% | viability at 24 h, 0.01 µM [12]: 94.5% | Activity [28]: Active | Activity [15]: Active | Activity [29]: Active | viability at 24 h, 0.0001 µM [19]: 96.6% | viability at 24 h, 1e-06 µM [21]: 99.5% | Activity [30]: Active | Activity [22]: Active | Activity [31]: Active

Cc1ccc(S(C)(=O)=O)cc1.Cc1ccc(S(C)(=O)=O)cc1.NCCCN1CCc2cccc(OCc3ccccc3)c21
Activity [2]: inactive | Activity [9]: Dose-dependent effect | Activity [24]: Dose-dependent effect | viability at 0.1 µM [27]: 79.3%

COC(=O)CCN1CCc2cc(OC)ccc21.Cl
Activity [2]: 60% | viability at 1 pM [32]: 91% | Activity [9]: Active | Activity [10]: 16% | Activity [20]: 16%

COc1ccc2c(c1)CCN2CCCO.Cl
viability at 24 h, 0.001 µM [1]: 95.3% | Activity [3]: Active | viability at 1 pM [32]: 95.6% | viability at 24 h, 1e-05 µM [4]: 93.4% | Activity [5]: Active | Activity [7]: Active | viability at 24 h, 0.1 µM [8]: 91.9% | Activity [9]: Active | viability at 24 h, 0.01 µM [12]: 91.4% | Activity [28]: 50% | Activity [13]: Active | Activity [16]: Active | Activity [17]: Active | Activity [29]: 50% | viability at 24 h, 0.0001 µM [19]: 93.9% | viability at 24 h, 1e-06 µM [21]: 91.9% | Activity [22]: 50% | Activity [33]: Active | Activity [24]: Active
